Screens as filed in PubChem.
Compounds with a hit are over-represented: about 3.9% of the library has one in this group of screens.
UPR XBP1 act = activators of adaptive XBP1 UPR arm, primary screen, cell-based, CHO-XBP1 luciferase reporter, luminescence, uHTS. activation, % at 20 µM. 330,000 compounds, 0.33% hits. IRE1-XBP1 UPR activation; percent of tunicamycin response, DMSO as zero;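 active = versus positive control, 20 µM dose yields 30% or more activation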
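assay system = CHO-XBP1 luciferase reporter cells | amount = 1000 cells/well | buffer or medium = F12 plus 10% FBS | compound dosing = single point, 20 µM final compound, 1% DMSO | incubation = 16-18 h cell attachment at 37 °C, then 6 h compound exposure | detection = Steady-Glo luminescence read | controls = tunicamycin 10 µg/mL and vehicle-only wells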
Jurkat NFkB inh = inhibitors of induced NF-kB luciferase reporter, primary screen, TCR NF-kB activation inhibitor project, cell-based, luminescence, uHTS; Jurkat, PMA/ionomycin-induced NF-kB luciferase reporter; inhibition, % at 4 µM; 330,000 compounds, 0.53% hits; in the data active = inhibition above about 50%
CHOP UPR activ = activators of apoptotic CHOP UPR arm, primary screen, cell-based, CHO-CHOP luciferase reporter, luminescence, uHTS. UPR activation; percent of tunicamycin response over DMSO baseline. 330,000 compounds, 0.34% hits. activation, % at 10 µM. AID 449763, 2010;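 active = at 10 µM dose, activation of 40% or more, normalized to positive control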
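Evaluation: % reporter activation, DMSO baseline versus tunicamycin full activation; System: CHO-CHOP luciferase reporter cell line; Input: 500 cells/well; Incubation: 6 h compound treatment, 37 °C; Measured by: Steady-Glo luciferase luminescence; Dosing: one dose, 10 µM in 0.5% DMSO; Buffer or medium: F12 medium, 10% FBS; Benchmarks: positive tunicamycin 10 µg/mL, negative DMSO alone.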
697 NFkB inh = inhibitors of PMA/ionomycin-induced NF-kB reporter, 697 cells, primary screen, B-cell NF-kB inhibitor project, cell-based, luminescence, uHTS. inhibition, % at 4 µM. AID 435022, 2010. 697 B-cell NF-kB luciferase reporter, 16 h. 330,000 compounds, 0.33% hits; in the data active = inhibition above about 35%
CHOP inhibitor = inhibitors of CHOP promoter induction, primary screen, cell-based, unfolded protein response, luciferase reporter. CHO-K1 CHOP-promoter luciferase, tunicamycin-induced, 15-18 h. inhibition, % at 10 µM. 220,000 compounds, 3.8% hits. AID 2732, 2010;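 active = compounds that reduced the stress-induced luciferase reporter signal by more than about 70% of percent inhibition, limit read from the data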
Gli-Sufu antag = Gli-Sufu pathway antagonists, primary screen, luciferase luminescence, Sufu-KO-LIGHT cells, uHTS | Sufu-KO-LIGHT fibroblasts, Gli luciferase reporter luminescence | inhibition, % at 5 µM | 340,000 compounds, 0.74% hits;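 active = inhibition above about 55%, limit read from the data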
Gli-Sufu confirm = Gli-SUFU pathway antagonists, confirmation, single concentration, luciferase luminescence, Sufu-KO-LIGHT cells. shares compounds with Gli-Sufu antag. AID 602428, 2012. 2,500 compounds, 40% hits. inhibition, % at 5 µM. Gli luciferase reporter;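 active = mean inhibition at 5 µM reaching about 45%, limit read from the data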
Gli cytotox = cytotoxicity in Sufu-KO-LIGHT cells, confirmation, cytotoxicity control for Gli-SUFU antagonist project, cell-based, ATP luminescence, single concentration; cytotoxicity, % at 5 µM; 2,500 compounds, 32% hits; AID 651994, 2013; shares compounds with Gli-Sufu antag;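 active = mean cytotoxicity at 5 µM above about 25%, limit read from the data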;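 note: cells exposed to compound overnight for roughly 16 to 18 hours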
Wnt3a cs = Wnt3a reporter signal inhibition, confirmation, counter-screen for Gli-SUFU antagonist project, Wnt-LIGHT cells, luminescence, single concentration | Wnt3a-driven luciferase reporter | AID 651995, 2013 | shares compounds with Gli-Sufu antag | 2,500 compounds, 20% hits | inhibition, % at 6.25 µM;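 active = mean inhibition above about 25%, limit read from the data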
Hits are given with their value; . = inactive; / = not tested or not shown.

SMILES	UPR XBP1 act	Jurkat NFkB inh	CHOP UPR activ	697 NFkB inh	CHOP inhibitor	Gli-Sufu antag	Gli-Sufu confirm	Gli cytotox	Wnt3a cs
CC(=O)c1cc(C(=O)N2CCc3c([nH]c4ccccc34)C2C2CCCCC2)[nH]n1 (stereo not drawn)	.	.	.	.	.	.	/	/	/
CCn1cc(C(=O)NCCN(C)CCc2ccccc2)c(=O)c2cc(S(=O)(=O)N(C)C)ccc21	.	.	.	.	.	69	.	.	.
NS(=O)(=O)c1ccc(NC(=O)CSC2=NC(=O)C(c3ccccc3)C(=O)N2)cc1 (stereo not drawn)	.	.	.	.	.	87.8	.	.	.
N=c1c2c(n(Cc3ccc(F)cc3)c3c1CCC3)CCCC2	.	.	.	.	.	66.1	69.4	.	.
Cc1ccc(C(=O)NC(=S)Nc2ccccc2N2CCOCC2)cc1C	.	.	.	.	/	89	.	.	.
O=C(N/N=C/c1ccccn1)c1[nH]c2ccc([N+](=O)[O-])cc2c1-c1ccccc1	.	.	.	.	.	56	.	.	.
Cc1cc(C)c(OCC(=O)Nc2ccc(S(=O)(=O)N3CCCC3)cc2)c(C)c1	.	.	.	.	/	97.7	.	25.5	.
Clc1cccc(CN2C3=NCCCN3c3ccccc32)c1	.	.	.	.	/	56	.	.	.
COc1ccc(NS(=O)(=O)c2ccc(N3CCOCC3)c(NC(=O)c3ccc(F)cc3)c2)cc1	.	.	.	.	.	.	/	/	/
Cc1cc(C(=O)N/N=C2/CC(C)CC(C)(C)C2)c(C)o1 (stereo not drawn)	.	.	.	.	.	.	.	.	.
Cc1cc(C)c2nc(N(CCCN(C)C)C(=O)c3ccc4c(c3)OCCO4)sc2c1	.	.	.	.	/	71	.	.	.
CCNc1ccc(C(=O)OC(C(=O)NC(N)=O)C(C)C)cc1[N+](=O)[O-] (stereo not drawn)	.	.	.	.	.	59	.	.	.
COc1ccccc1N1CCN(C(=O)c2cc3sccc3n2C)CC1	.	.	.	.	.	92	.	.	.
COc1ccc(NC(=O)c2oc3ccccc3c2NC(=O)c2ccco2)c(OC)c1	.	.	.	.	.	.	.	43	.
Cc1ccc(-c2c[n+](CC(=O)c3ccc(Br)cc3)c3n2CCCCC3)cc1	.	.	.	.	.	77.3	78.1	33.5	.
NNC(=O)c1csc(-c2cccc(C(F)(F)F)c2)n1	.	.	.	.	.	95.3	.	.	.
O=C(Oc1c(CN2CCOCC2)cc(Cl)c2cccnc12)c1ccccc1	.	.	.	.	.	75	.	32	.
COC(=O)c1c(NC(=O)CCC(=O)O)sc2c1CCCCC2	.	.	.	.	.	.	/	/	/
Cc1ccc(NC(=O)CN2CCCC2)cc1Br	.	.	.	.	/	.	/	/	/
O=C(c1cnc(N2CCN(c3ccccn3)CC2)c2ccccc12)N1CCN(c2cccc(Cl)c2)CC1	.	.	.	.	77	65	54	36	.
N#Cc1c2ccc([N+](=O)[O-])cc2[n+]([O-])n1-c1ccccc1	.	.	.	.	/	/	/	/	/
CCCCCCCCCCCC1N=C(N)NC(CCCO)=C1C(=O)OC (stereo not drawn)	/	/	/	/	/	78	.	.	27
CC(C)CN(C1CCS(=O)(=O)C1)S(=O)(=O)c1ccc(C(C)C)cc1 (stereo not drawn)	.	.	.	.	/	.	/	/	/
COCC(COS(N)(=O)=O)Cc1ccccc1 (stereo not drawn)	.	.	.	.	/	.	/	/	/
CCc1nnc(NC(=O)c2cc(-c3ccco3)nc3ccccc23)s1	.	.	.	.	.	61	.	.	.
SMILES	UPR XBP1 act	Jurkat NFkB inh	CHOP UPR activ	697 NFkB inh	CHOP inhibitor	Gli-Sufu antag	Gli-Sufu confirm	Gli cytotox	Wnt3a cs
CN(C)C/C=C/C(O)(c1ccccc1)c1ccccc1	.	.	.	.	.	.	/	/	/
CCCSc1nnc(NC(=O)c2nc(SC)ncc2Cl)s1	.	.	.	.	.	56.3	.	.	.
O=C(CN1C(=O)c2ccccc2S1(=O)=O)Nc1ccc(S(=O)(=O)Nc2ncccn2)cc1	.	.	.	.	/	.	/	/	/
CC(=O)Nc1cccc(C(=O)/C=C/c2ccc(C)cc2)c1	.	.	.	.	.	.	/	/	/
COc1ccc(/C=N/Nc2ccc(C(=O)O)cc2)c(OC)c1OC	.	.	.	.	/	.	/	/	/
Cc1csc(NC(=O)c2cc3c(s2)CCC3)n1	.	.	.	.	.	62.4	.	.	.
CCOC(=O)c1c(CSc2nc(C)cc(C)c2C#N)n(C)c2cc(Br)c(OC(C)=O)cc12	.	.	.	.	.	79.2	80.0	37.8	.
CCOc1ccc(S(=O)(=O)Nc2ccc(C(=O)NCCCN3CCOCC3)cc2)cc1	.	.	.	.	/	.	/	/	/
COc1ccc(-c2c[n+](CC(=O)c3ccccc3)c3n2CCCCC3)cc1	.	.	.	.	.	.	55.3	.	.
COc1cccc(/C=N/NC(=O)c2ccc([N+](=O)[O-])cc2Cl)c1O	.	.	.	.	70	64	.	.	.
O=S(=O)(O)c1cccc2c(N=Nc3ccc(O)c4ncccc34)cccc12	/	/	/	/	/	.	/	/	/
Cc1ccc(-c2csc(NC(=O)c3c(C)noc3C)n2)s1	.	.	.	.	/	.	63.7	34.2	.
COC(=O)c1ccc(NC(=O)Nc2ccc(OC)cc2)cc1	.	.	.	.	.	.	/	/	/
O=C(CN1C(=O)c2ccccc2C1=O)Nc1cccnc1	.	.	.	.	.	64.1	.	.	.
O=S(=O)(c1cc(C(F)(F)F)ccc1Cl)N1CCN(c2ncnc3ccccc23)CC1	.	.	.	.	/	61.0	60.8	.	43.6
CN(CC(=O)Nc1ccc(F)c(F)c1F)C(=O)Cc1ccc2c(c1)OCCO2	.	.	.	.	/	.	/	/	/
